# Source: PubChem (several laboratories)
# Only some compounds are listed: those with a hit (about 1.6% of all), similar ones and a draw of the others.
# Apaf-1 inh = human Apaf-1 inhibition | inhibition, % at 20 µM | O14727 | reconstituted apoptosome caspase-3 activity, DEVD-Rh110 fluorescence | hit rate 0.71% among 330,000; active means inhibition of at least 40% at 20 µM;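 further: plate controls were DMSO wells for no effect and DEVD-CHO caspase inhibitor wells for full effect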
#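 Material: biochemical Apaf-1 apoptosome reconstitution. Medium: Hepes buffer, pH 7.5. Also added: cytochrome c activation, bis-DEVD rhodamine 110 substrate. Timing: 30 min compound preincubation, 50 min activation, room temperature. Measured by: rhodamine 110 fluorescence at Ex 480/Em 540 nm.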
# UBC13 polyUb = inhibitors of human UBC13 polyubiquitin chain formation. TR-FRET. inhibition, % at 20 µM. hit rate 0.47% among 330,000; in the data active means inhibition above about 45%, passing the limit was not always enough
# Neddylation inh = inhibitors of human cullin neddylation | AID 651699 | P61081+Q13564 | hit rate 0.58% among 360,000 | TR-FRET cullin neddylation, biochemical | calls only at 25 µM; in the data active means inhibition above about 36%
# RAD52 anneal inh = RAD52 (human) annealing inhibition | P43351 | recombinant RAD52 DNA annealing, FRET fluorescence | inhibition, % at 18.7 µM | hit rate 0.46% among 360,000;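 active means every replicate showing at least 50% inhibition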
# RAD54 inh = inhibitors of human RAD54 branch migration; hit rate 0.14% among 360,000; inhibition, % at 10.4 µM; RAD54 Holliday junction branch migration, FAM/BHQ fluorescence; AID 602329;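 active means mean normalized replicate activity at least 40 and at least half of replicates scoring 40 or more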;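 further: 0% = median of neutral control wells and 100% = median of positive control wells; inhibitors cause a drop in the FAM fluorescence signal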
# DNA FID counter = counter-screen for HCV NS3 helicase inhibitors: DNA intercalator displacement | hit rate 0.17% among 290,000 | inhibition, % at 7.9 µM | DNA fluorescent intercalator displacement, fluorescence; in the data active means inhibition above about 37%;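 further: 0% = vehicle and 100% = reference compound; higher means more ethidium bromide displaced from hairpin DNA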
# Apaf-1 inh conf2 = Apaf-1 inhibition, single-dose confirmed | shares compounds with Apaf-1 inh | reconstituted apoptosome, caspase-3 DEVD-Rh110 fluorescence | inhibition, % at 20 µM | hit rate 25% among 1,800;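 active means mean inhibition of at least 40% at 20 µM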;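 further: plate controls were DMSO wells for no effect and DEVD-CHO caspase inhibitor control wells for full effect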
# Rh110 interf inh = counter-screen for Apaf-1 inhibitors: fluorescence interference; shares compounds with Apaf-1 inh; Rh110 fluorescence interference, quenched caspase reaction; activation (fluorescence interference), % at 20 µM; 1,800 tested, under 10 active;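 active means signal rise of 40% or more at 20 µM, treated as a fluorescence artifact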
# Apaf1 inh interf = Apaf-1 inhibitor counter-screen fluorescence artifact | shares compounds with Apaf-1 inh | fluorescence interference counterscreen, Apaf-1 assay format | IC50, µM | 460 tested, under 10 active; call rule not given here
# The depositor's hits bear a star; i = inactive; x = no result shown; ! = a repeat was not active.
SMILES,Apaf-1 inh,UBC13 polyUb,Neddylation inh,RAD52 anneal inh,RAD54 inh,DNA FID counter,Apaf-1 inh conf2,Rh110 interf inh,others
O=C1NCC(c2ccccc2)C1C(=O)N/N=C\c1ccc(-c2cccc(Cl)c2Cl)o1 (stereo not given),40*,2,i,x,-7,-21,20,7,
O=C(O)CC(NC(=O)c1sc2ccccc2c1Cl)c1ccc(OC2CCCC2)cc1 (stereo not given),44*,-14,i,-7,6,-7,11,1,
CC(C)NC(=O)c1ccc2c3n(nc2c1)-c1ccc(Cl)cc1CO3,7,-5,i,6,-4,x,x,x,
CCCNC(=O)C[C@@H]1C[C@H]2c3cc(NC(=O)CC4CC4)ccc3O[C@H]2[C@H](CO)O1,x,x,x,34,-13,x,x,x,
COc1ccc2nc3ccccc3nc2c1N,92*,-371,i,1,2,-7,21,-2,
C[C@H]1CN([C@@H](C)CO)S(=O)(=O)c2ccc(C#CCN(C)C)cc2O[C@@H]1CN(C)Cc1ccccn1,x,x,x,-13,4,x,x,x,
COc1cccc(NC(=O)N2CC3(C2)[C@H](c2ccccc2)[C@H](CO)N3C(=O)C2CCCC2)c1,x,x,x,-92,x,x,x,x,
CCC(=O)N1[C@@H]2c3ccc(-c4ccncc4)c(=O)n3C[C@H]1[C@H](CO)[C@H]2C(=O)N1CCc2ccccc2C1,x,x,x,-8,-2,x,x,x,
O=c1cc(N/N=C/c2ccccc2)[nH]c(=O)[nH]1,68*,-33,i,-15,-13,x,43*,8,Apaf1 inh interf=>100
Cc1ccc(C(=O)NC2(O)C(=O)c3ccccc3C2=O)cc1C,97*,-39,i,-1,-11,0,93*,-5,Apaf1 inh interf=>100
COc1ccccc1-c1cnc2c(c1)C(=O)N([C@H](C)CO)C[C@@H](C)[C@H](CN(C)Cc1ccc(F)cc1)O2,x,x,x,4,-6,x,x,x,
O=C(Nc1ccccc1Br)c1ccc(OC(=S)N2CCOCC2)cc1,1,2,i,-10,x,-9,x,x,
CCOC(=O)C1CCN(C2=C(NS(=O)(=O)c3ccc(Cl)cc3)C(=O)c3ccccc3C2=O)CC1,14,-46,i,-18,x,-5,x,x,
COc1ccc(Nc2ncnc3c2c(C)c(C)n3CCCN(C)C)cc1,-1,0,i,23,14,3,x,x,
CCc1nc(N2CCN(C(C)=O)CC2)c2c3c(sc2n1)CC(C(C)(C)C)CC3 (stereo not given),42*,22,i,-14,-9,-28,31,10,
O=C(NCC[C@H]1CC[C@H](NC(=O)Nc2cc(F)ccc2F)[C@H](CO)O1)Nc1ccc(F)cc1,x,x,x,11,-1,x,x,x,
C[C@@H]1CN([C@H](C)CO)C(=O)c2cc(NC(=O)CCCCCC(=O)Nc3ccccc3N)ccc2O[C@@H]1CN(C)C(=O)Nc1ccc(F)cc1,x,x,x,15,x,x,x,x,
CN1CCN(S(=O)(=O)c2cccc(C(=O)Oc3ccc(C(C)(C)C)cc3)c2)CC1,40,5,i,-9,5,x,15,6,
Cc1cccc2sc(N(CCCN(C)C)C(=O)c3ccc(S(=O)(=O)N4CCc5ccccc5C4)cc3)nc12,63*,39,i,41,9,38*,25,-6,
O=C(Cc1cc(=O)[nH][nH]1)N/N=C/C(Cl)=C/c1ccccc1,49*!,10,i,-6,5,-8,20,3,
O=C(c1ccc2nc(-c3ccco3)c(-c3ccco3)nc2c1)N1CCN(c2ncccn2)CC1,57*,-28,i,x,-7,-29,22,0,
COc1cc(OC)c2c(-c3ccccc3)cc(=O)oc2c1C(CCN1CCOCC1)c1ccc(N(C)C)cc1 (stereo not given),52*,x,i,-6,2,x,11,-2,
O=C(Nc1ccc(N2CCCC2)cc1)C(Cl)c1ccccc1 (stereo not given),65*,-8,i,x,-1,-8,26,3,
c1ccc(CC2CCN(c3nc4ccccc4n4nnnc34)CC2)cc1,58*,13,i,x,8,0,17,11,
Cc1ccccc1NC(=S)Nc1cccc2cnccc12,91*,-30,i,7,1,11,9,1,
